{
  "source": "ChEMBL document CHEMBL2040780",
  "about": "“Antiarrhythmic properties of phenylpiperazine derivatives of phenytoin with α₁-adrenoceptor affinities” (Bioorg Med Chem, 2012)",
  "key": {"[1]": {"biological_target": "T1, Adrenergic receptor alpha-1 (Rattus norvegicus, UniProt P15823+P23944+P43140)", "T1 sequence (P15823 whole entry)": "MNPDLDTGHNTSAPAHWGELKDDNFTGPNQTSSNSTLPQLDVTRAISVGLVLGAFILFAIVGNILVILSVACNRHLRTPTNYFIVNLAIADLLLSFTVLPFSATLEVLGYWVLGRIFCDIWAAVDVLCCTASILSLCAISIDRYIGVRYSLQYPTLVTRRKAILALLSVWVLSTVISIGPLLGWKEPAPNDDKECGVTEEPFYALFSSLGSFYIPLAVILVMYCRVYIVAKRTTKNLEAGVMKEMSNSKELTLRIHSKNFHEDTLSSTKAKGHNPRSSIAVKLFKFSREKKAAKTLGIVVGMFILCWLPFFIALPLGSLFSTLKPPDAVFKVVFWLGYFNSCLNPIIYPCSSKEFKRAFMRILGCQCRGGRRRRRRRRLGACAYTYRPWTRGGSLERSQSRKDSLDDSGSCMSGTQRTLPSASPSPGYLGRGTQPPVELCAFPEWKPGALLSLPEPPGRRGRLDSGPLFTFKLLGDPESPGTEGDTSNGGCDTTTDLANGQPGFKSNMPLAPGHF", "T1 sequence (P23944 whole entry)": "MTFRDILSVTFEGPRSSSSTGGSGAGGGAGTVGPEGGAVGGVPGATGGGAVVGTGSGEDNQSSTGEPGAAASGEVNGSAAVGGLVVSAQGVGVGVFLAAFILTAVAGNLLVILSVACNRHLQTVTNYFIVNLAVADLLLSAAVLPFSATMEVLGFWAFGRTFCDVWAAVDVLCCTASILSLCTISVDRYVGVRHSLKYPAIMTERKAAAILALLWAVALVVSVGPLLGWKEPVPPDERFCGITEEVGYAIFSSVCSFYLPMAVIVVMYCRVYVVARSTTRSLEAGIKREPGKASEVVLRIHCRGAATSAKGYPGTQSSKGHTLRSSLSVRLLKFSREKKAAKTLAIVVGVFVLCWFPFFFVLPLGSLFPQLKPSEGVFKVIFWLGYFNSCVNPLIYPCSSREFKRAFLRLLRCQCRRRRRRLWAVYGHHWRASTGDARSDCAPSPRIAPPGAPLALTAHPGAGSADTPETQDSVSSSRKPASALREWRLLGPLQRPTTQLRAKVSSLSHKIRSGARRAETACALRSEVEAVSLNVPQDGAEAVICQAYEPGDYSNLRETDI", "T1 sequence (P43140 whole entry)": "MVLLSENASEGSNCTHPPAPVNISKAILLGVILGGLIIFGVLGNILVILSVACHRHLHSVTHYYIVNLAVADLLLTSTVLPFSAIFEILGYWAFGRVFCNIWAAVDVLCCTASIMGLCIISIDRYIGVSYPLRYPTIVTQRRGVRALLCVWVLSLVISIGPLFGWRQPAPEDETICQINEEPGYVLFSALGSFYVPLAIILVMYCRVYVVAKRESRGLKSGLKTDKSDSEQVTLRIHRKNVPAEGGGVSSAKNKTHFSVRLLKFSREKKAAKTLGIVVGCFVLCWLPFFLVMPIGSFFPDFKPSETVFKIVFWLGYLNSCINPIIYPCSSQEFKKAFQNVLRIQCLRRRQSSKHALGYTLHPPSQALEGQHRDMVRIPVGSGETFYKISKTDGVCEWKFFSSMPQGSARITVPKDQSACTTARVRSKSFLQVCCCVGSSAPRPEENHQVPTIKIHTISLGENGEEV", "assay": "Displacement of [3H]prazosin from alpha1 adrenoceptor in rat cerebral cortex after 30 mins by microbeta scintillation counting", "assay_type": "tissue-based", "how_it_was_run": "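Rat cerebral cortex homogenised in ice-cold 50 mM Tris-HCl (pH 7.6 at 25 °C), washed twice at 20000×g and resuspended at 10 mg wet weight/ml. Incubated with [3H]prazosin (19.5 Ci/mmol) and test compound for 30 min at 25 °C. Nonspecific binding defined with 10 µM phentolamine. GF/B filtration, scintillation counting, three-parameter logistic competition fit.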"}, "Rattus norvegicus [2]": {"tested_on": "Rattus norvegicus", "assay": "Cardiotoxicity in Wistar rat assessed as effect on P-Q interval at 10 mg/kg, iv after 5 mins", "assay_type": "toxicity, organism-based", "design": "dose 10 mg/kg, route intravenous", "conditions": "in vivo", "how_it_was_run": "(§1)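 Male Wistar rats (180–250 g), anaesthetised with thiopental 60 mg/kg ip. Standard lead II ECG recorded at 50 mm/s just before dosing and at 1, 5 and 15 min after. Heart rate and P–Q, Q–T and QRS intervals were read. n=6 per group, mean ± SEM, one-way ANOVA.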"}, "Rattus norvegicus [3]": {"tested_on": "Rattus norvegicus", "assay": "Antiarrhythmic activity in iv dosed Wistar rat assessed as protection against adrenaline-induced arrhythmia administered 15 mins prior to adrenaline-challenge", "assay_type": "functional", "conditions": "Heart", "how_it_was_run": "(§2)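 Szekeres model in male Wistar rats anaesthetised with thiopental (60 mg/kg ip). Test compound given iv in water (2.5–10 mg/kg) 15 min before adrenaline 20 µg/kg iv. Scored for extrasystoles, bigeminy and mortality; activity means no premature beats and inhibited arrhythmia versus controls.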"}, "Rattus norvegicus [4]": {"tested_on": "Rattus norvegicus", "assay": "Antiarrhythmic activity in Wistar rat assessed as effect on heart beat at 10 mg/kg, iv after 5 mins", "assay_type": "functional", "how_it_was_run": "as §1"}, "Rattus norvegicus [5]": {"tested_on": "Rattus norvegicus", "assay": "Hypotensive activity in normotensive Wistar rat assessed as decrease in diastolic blood pressure at 2.5 to 10 mg/kg, iv after 1 min measured up to 60 mins", "assay_type": "organism-based, Artery", "design": "dose 2.5-10 mg/kg, route intravenous", "conditions": "in vivo", "how_it_was_run": "(§3)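 Right carotid artery cannulated with heparin-saline-filled tubing for blood pressure recording. After 5 min stabilisation, compound injected iv into the caudal vein (2.5–10 mg/kg, 1 ml/kg). Systolic and diastolic pressure followed for 60 min. n=6 per group, mean ± SEM, one-way ANOVA.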"}, "Rattus norvegicus [6]": {"tested_on": "Rattus norvegicus", "assay": "Cardiotoxicity in Wistar rat assessed as effect on P-Q interval at 10 mg/kg, iv after 15 mins", "assay_type": "toxicity, organism-based", "design": "dose 10 mg/kg, route intravenous", "conditions": "in vivo, 0.25 h", "how_it_was_run": "as §1"}, "Rattus norvegicus [7]": {"tested_on": "Rattus norvegicus", "assay": "Antiarrhythmic activity in Wistar rat assessed as effect on heart beat at 10 mg/kg, iv after 1 min", "assay_type": "functional", "how_it_was_run": "as §1"}, "Rattus norvegicus [8]": {"tested_on": "Rattus norvegicus", "assay": "Hypotensive activity in normotensive Wistar rat assessed as decrease in systolic blood pressure at 2.5 to 10 mg/kg, iv after 1 min measured up to 60 mins", "assay_type": "organism-based, Artery", "design": "dose 2.5-10 mg/kg, route intravenous", "conditions": "in vivo", "how_it_was_run": "as §3"}, "Rattus norvegicus [9]": {"tested_on": "Rattus norvegicus", "assay": "Cardiotoxicity in Wistar rat assessed as effect on Q-T interval at 10 mg/kg, iv after 1 min", "assay_type": "toxicity, organism-based", "design": "dose 10 mg/kg, route intravenous", "conditions": "in vivo", "how_it_was_run": "as §1"}, "Rattus norvegicus [10]": {"tested_on": "Rattus norvegicus", "assay": "Antiarrhythmic activity in Wistar rat assessed as protection against adrenaline-induced bigeminy at 2.5 to 10 mg/kg, iv administered 15 mins prior to adrenaline-challenge", "assay_type": "functional, organism-based", "conditions": "Heart", "how_it_was_run": "as §2"}, "Rattus norvegicus [11]": {"tested_on": "Rattus norvegicus", "assay": "Cardiotoxicity in Wistar rat assessed as effect on QRS interval at 10 mg/kg, iv after 5 mins", "assay_type": "toxicity, organism-based", "design": "dose 10 mg/kg, route intravenous", "conditions": "in vivo", "how_it_was_run": "as §1"}, "Rattus norvegicus [12]": {"tested_on": "Rattus norvegicus", "assay": "Hypotensive activity in normotensive Wistar rat assessed as decrease in diastolic blood pressure at 2.5 to 10 mg/kg, iv at 1 min", "assay_type": "organism-based, Artery", "design": "dose 2.5-10 mg/kg, route intravenous", "conditions": "in vivo", "how_it_was_run": "as §3"}, "Rattus norvegicus [13]": {"tested_on": "Rattus norvegicus", "assay": "Hypotensive activity in normotensive Wistar rat assessed as decrease in systolic blood pressure at 2.5 to 10 mg/kg, iv at 1 min", "assay_type": "organism-based, Artery", "design": "dose 2.5-10 mg/kg, route intravenous", "conditions": "in vivo", "how_it_was_run": "as §3"}, "Rattus norvegicus [14]": {"tested_on": "Rattus norvegicus", "assay": "Cardiotoxicity in Wistar rat assessed as effect on Q-T interval at 10 mg/kg, iv after 15 mins", "assay_type": "toxicity, organism-based", "design": "dose 10 mg/kg, route intravenous", "conditions": "in vivo, 0.25 h", "how_it_was_run": "as §1"}, "Rattus norvegicus [15]": {"tested_on": "Rattus norvegicus", "assay": "Cardiotoxicity in Wistar rat assessed as effect on P-Q interval at 10 mg/kg, iv after 1 min", "assay_type": "toxicity, organism-based", "design": "dose 10 mg/kg, route intravenous", "conditions": "in vivo", "how_it_was_run": "as §1"}, "Rattus norvegicus [16]": {"tested_on": "Rattus norvegicus", "assay": "Antiarrhythmic activity in Wistar rat assessed as effect on heart beat at 10 mg/kg, iv after 15 mins", "assay_type": "functional", "how_it_was_run": "as §1"}, "Rattus norvegicus [17]": {"tested_on": "Rattus norvegicus", "assay": "Cardiotoxicity in Wistar rat assessed as effect on QRS interval at 10 mg/kg, iv after 1 min", "assay_type": "toxicity, organism-based", "design": "dose 10 mg/kg, route intravenous", "conditions": "in vivo", "how_it_was_run": "as §1"}, "Rattus norvegicus [18]": {"tested_on": "Rattus norvegicus", "assay": "Antiarrhythmic activity in Wistar rat assessed as protection against adrenaline-induced extrasystoles at 2.5 to 10 mg/kg, iv administered 15 mins prior to adrenaline-challenge", "assay_type": "functional, organism-based", "conditions": "Heart", "how_it_was_run": "as §2"}, "Rattus norvegicus [19]": {"tested_on": "Rattus norvegicus", "assay": "Antiarrhythmic activity in barium chloride-induced Wistar rat arrhythmia model assessed as protection against mortality at 2.5 to 10 mg/kg, iv administered 15 mins prior to barium chloride-challenge", "assay_type": "functional, organism-based", "conditions": "Heart", "how_it_was_run": "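Szekeres model in male Wistar rats. Activity is gradual disappearance of arrhythmia with restored sinus rhythm; protection against disturbances and death scored. Groups of 6 animals.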"}, "Rattus norvegicus [20]": {"tested_on": "Rattus norvegicus", "assay": "Cardiotoxicity in Wistar rat assessed as effect on Q-T interval at 10 mg/kg, iv after 5 mins", "assay_type": "toxicity, organism-based", "design": "dose 10 mg/kg, route intravenous", "conditions": "in vivo", "how_it_was_run": "as §1"}, "Rattus norvegicus [21]": {"tested_on": "Rattus norvegicus", "assay": "Cardiotoxicity in Wistar rat assessed as effect on QRS interval at 10 mg/kg, iv after 15 mins", "assay_type": "toxicity, organism-based", "design": "dose 10 mg/kg, route intravenous", "conditions": "in vivo, 0.25 h", "how_it_was_run": "as §1"}},
  "note": "Calls of active or inactive are those of the source. The calls are words filed in the database; no cut-off is given here.",
  "data": [
    {"smiles": "COC(=O)CN1C(=O)N(CCCCN2CCN(c3ccccc3OC)CC2)C(c2ccccc2)(c2ccccc2)C1=O.Cl", "values": [
      {"measurement": "Ki", "setting": "[1]", "value": 25, "unit": "nM"},
      {"measurement": "pKi", "setting": "[1]", "value": 7.6},
      {"measurement": "Activity", "setting": "Rattus norvegicus [2]", "value": 63.3, "unit": "ms"},
      {"measurement": "ED50", "setting": "Rattus norvegicus [3]", "value": 1.8, "unit": "mg/kg"},
      {"measurement": "Activity", "setting": "Rattus norvegicus [4]", "value": 354.3, "unit": "min⁻¹"},
      {"measurement": "Activity", "setting": "Rattus norvegicus [5]", "value": "Non-toxic"},
      {"measurement": "Activity", "setting": "Rattus norvegicus [6]", "value": 62.8, "unit": "ms"},
      {"measurement": "Activity", "setting": "Rattus norvegicus [7]", "value": 355.8, "unit": "min⁻¹"},
      {"measurement": "Activity", "setting": "Rattus norvegicus [8]", "value": "Non-toxic"},
      {"measurement": "Activity", "setting": "Rattus norvegicus [9]", "value": 74.6, "unit": "ms"},
      {"measurement": "Activity", "setting": "Rattus norvegicus [10]", "value": "Active"},
      {"measurement": "Activity", "setting": "Rattus norvegicus [11]", "value": 19.3, "unit": "ms"},
      {"measurement": "Activity", "setting": "Rattus norvegicus [12]", "value": "Toxic"},
      {"measurement": "Activity", "setting": "Rattus norvegicus [13]", "value": "Toxic"},
      {"measurement": "Activity", "setting": "Rattus norvegicus [14]", "value": 75.6, "unit": "ms"},
      {"measurement": "Activity", "setting": "Rattus norvegicus [15]", "value": 62.6, "unit": "ms"},
      {"measurement": "Activity", "setting": "Rattus norvegicus [16]", "value": 357.8, "unit": "min⁻¹"},
      {"measurement": "Activity", "setting": "Rattus norvegicus [17]", "value": 19.6, "unit": "ms"},
      {"measurement": "Activity", "setting": "Rattus norvegicus [18]", "value": "Active"},
      {"measurement": "Activity", "setting": "Rattus norvegicus [19]", "value": "Active"},
      {"measurement": "Activity", "setting": "Rattus norvegicus [20]", "value": 73.3, "unit": "ms"},
      {"measurement": "Activity", "setting": "Rattus norvegicus [21]", "value": 19.5, "unit": "ms"}
    ]},
    {"smiles": "CCOC(=O)C(C)N1C(=O)N(CC(O)CN2CCN(c3ccccc3OC)CC2)C(c2ccccc2)(c2ccccc2)C1=O.Cl", "note": "(racemic)", "values": [
      {"measurement": "ED50", "setting": "Rattus norvegicus [3]", "value": 0.41, "unit": "mg/kg"},
      {"measurement": "Activity", "setting": "Rattus norvegicus [10]", "value": "Active"},
      {"measurement": "Activity", "setting": "Rattus norvegicus [18]", "value": "Active"},
      {"measurement": "Activity", "setting": "Rattus norvegicus [19]", "value": "Active"}
    ]}
  ]
}
